# According to ChEMBL document CHEMBL1137367, “Design, synthesis, and preliminary evaluation of doxazolidine carbamates as prodrugs activated by carboxylesterases” (J Med Chem, 2006):
# Experiments:
# SHP77 = test: Growth inhibition of SHP77 cells by crystal violet assay after 24 hrs; format: functional, cell-based; conditions: Homo sapiens, SHP77, 24 h
# Summary of the method: (§1)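 Cancer lines were grown in RPMI 1640 with 10% FCS and 1% pen-strep and seeded at 1000 cells/well overnight. Drug was given in serum-free medium for 3 or 24 h, then fresh complete medium until controls reached ~80% confluence (3-5 days). Cells were fixed with glutaraldehyde and stained with crystal violet, solubilised in 70% ethanol and read at 588 nm. IC50 is log molar, with six replicates per concentration and ≥2 experiments.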
# H9c2 [1] = test: Growth inhibition of H9c2(2-1) cells by crystal violet assay after 24 hrs; conditions: Rattus norvegicus, H9c2, 24 h
# NCI/ADR-RES [2] = test: Growth inhibition of MCF7/Adr cells by crystal violet assay after 24 hrs; format: functional, cell-based; conditions: Homo sapiens; summary of the method: as §1
# HepG2 [3] = test: Growth inhibition of HepG2 cells by crystal violet assay after 24 hrs; format: functional, cell-based; conditions: Homo sapiens, HepG2, 24 h; summary of the method: as §1
# Vero [4] = test: Cytotoxicity against Vero cells by MTT assay after 24 hrs; format: functional, cell-based; conditions: Chlorocebus sabaeus
# Summary of the method: (§2)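 Vero cells were grown in DMEM with 10% FCS and 1% pen-strep at 37 °C in 5% CO2. They were seeded at 1000 cells/well and left overnight to adhere. Drug was given in serum-free medium for 3 or 24 h, then replaced with fresh complete medium until untreated wells reached ~80% confluence (3-5 days). MTT was read at 554 nm and IC50 given as log molar. Each concentration was run in six wells, each experiment at least twice.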
# MCF7 [5] = test: Growth inhibition of MCF7 cells by crystal violet assay after 24 hrs; format: functional, cell-based; conditions: Homo sapiens, MCF7, 24 h; summary of the method: as §1
# DU-145 = test: Growth inhibition of DU145 cells by crystal violet assay after 24 hrs; format: functional, cell-based; conditions: Homo sapiens, DU-145, 24 h; summary of the method: as §1
# SK-HEP1 [6] = test: Growth inhibition of SK-HEP-1 cells by crystal violet assay after 24 hrs; format: functional, cell-based; conditions: Homo sapiens, SK-HEP1, 24 h; summary of the method: as §1
# MCF7 [7] = test: Growth inhibition of MCF7 cells by crystal violet assay after 3 hrs; format: functional, cell-based; conditions: Homo sapiens, MCF7, 3 h
# Summary of the method: (§3)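 Cells were seeded at 1000/well and left to adhere overnight at 37 °C in 5% CO2. They were then exposed for 3 h to a range of drug concentrations in serum-free RPMI 1640. Medium was replaced with fresh RPMI containing 10% fetal calf serum and 1% pen-strep, and cells were grown until untreated controls reached ~80% confluence (3-5 days). Cells were fixed with glutaraldehyde, stained with crystal violet, and the dye was solubilised in 70% ethanol before reading OD at 588 nm. IC50 is given as log molar. Each concentration was run six-fold, and each experiment at least twice.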
# HepG2 [8] = test: Growth inhibition of HepG2 cells by crystal violet assay after 3 hrs; format: functional, cell-based; conditions: Homo sapiens, HepG2, 3 h; summary of the method: as §3
# H9c2 [9] = test: Growth inhibition of rat H9c2(2-1) cells by MTT assay after 3 hrs; format: functional, cell-based; conditions: H9c2, 3 h
# Summary of the method: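 Rat cardiomyocytes were kept in DMEM with 10% FCS and pen-strep and seeded at 500 cells/well overnight. They got serum-free drug medium for 3 h, then fresh complete medium until controls reached ~80% confluence (3-5 days). Read-out was MTT optical density at 554 nm, with IC50 as log molar concentration. There were six replicates per concentration and at least two experiments.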
# NCI/ADR-RES [10] = test: Growth inhibition of MCF7/Adr cells by crystal violet assay after 3 hrs; format: functional, cell-based; conditions: Homo sapiens; summary of the method: as §1
# SK-HEP1 [11] = test: Growth inhibition of SK-HEP-1 cells by crystal violet assay after 3 hrs; format: functional, cell-based; conditions: Homo sapiens, SK-HEP1, 3 h; summary of the method: as §1
# Vero [12] = test: Cytotoxicity against Vero cells by MTT assay after 3 hrs; format: functional, cell-based; conditions: Chlorocebus sabaeus; summary of the method: as §2
# SK-HEP1 [13] = test: Decrease in drug uptake in SK-HEP-1 cells by flow cytometry at 0.5 uM in presence of 10% fetal bovine serum; format: functional, Homo sapiens; parameters: scale not given: the % may be the effect or the level left
# Summary of the method: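 SK-HEP-1 cells at 200,000 per well were attached overnight. They were then exposed at 37 °C to 0.5 μM drug (final) in RPMI with 10% fetal bovine serum or without serum. Cells were trypsinized at 0.5, 1, 1.5, 2 and 3 h and Dox fluorophore measured by flow cytometry. Mean fluorescence was divided by untreated control to give relative fluorescence.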
# [14] = Stability in buffer at pH 7.4 after 24 hrs; format: physicochemical; conditions: pH 7.4, 24 h
# Summary of the method: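 The compound was held in pH 7.4 buffer, without cells or growth medium, for 24 h at ambient temperature. Hydrolysis was followed by HPLC.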
Compound,IC50 (HepG2 [3]),IC50 (MCF7 [5]),IC50 (DU-145),IC50 (SK-HEP1 [6]),Stability [14],IC50 (SHP77),IC50 (H9c2 [1]),IC50 (NCI/ADR-RES [2]),IC50 (Vero [4]),IC50 (MCF7 [7]),IC50 (HepG2 [8]),IC50 (H9c2 [9]),IC50 (NCI/ADR-RES [10]),IC50 (SK-HEP1 [11]),IC50 (Vero [12]),Activity (SK-HEP1 [13])
CCCCCOC(=O)Nc1ccc(COC(=O)N2CO[C@@H]3[C@H](C)O[C@@H](O[C@H]4C[C@](O)(C(=O)CO)Cc5c(O)c6c(c(O)c54)C(=O)c4c(OC)cccc4C6=O)C[C@@H]32)cc1,50.1 nM,2510 nM,200 nM,1000 nM,–,50.1 nM,631 nM,316 nM,1000 nM,–,–,–,–,–,–,–
COc1cccc2c1C(=O)c1c(O)c3c(c(O)c1C2=O)C[C@@](O)(C(=O)CO)C[C@@H]3O[C@H]1C[C@@H]2NCO[C@@H]2[C@H](C)O1 [DOXAZOLIDINE],–,–,–,–,–,–,–,–,7.94 nM,3.16 nM,10 nM,31.6 nM,3.16 nM,3.98 nM,6.31 nM,–
COc1cccc2c1C(=O)c1c(O)c3c(c(O)c1C2=O)C[C@@](O)(C(=O)CO)C[C@@H]3O[C@H]1C[C@H](N)[C@H](O)[C@H](C)O1 [DOXORUBICIN],31.6 nM,12.6 nM,31.6 nM,50.1 nM,–,126 nM,20 nM,2510 nM,501 nM,316 nM,200 nM,31.6 nM,6310 nM,100 nM,1000 nM,–

# Now from value to compound, other results behind:
IC50 (HepG2 [3]),IC50 (MCF7 [5]),IC50 (DU-145),IC50 (SK-HEP1 [6]),Stability [14],Compound,IC50 (SHP77),IC50 (H9c2 [1]),IC50 (NCI/ADR-RES [2]),IC50 (Vero [4]),IC50 (MCF7 [7]),IC50 (HepG2 [8]),IC50 (H9c2 [9]),IC50 (NCI/ADR-RES [10]),IC50 (SK-HEP1 [11]),IC50 (Vero [12]),Activity (SK-HEP1 [13])
20 nM,79400 nM,501 nM,1580 nM,–,CCCCOC(=O)Nc1ccc(COC(=O)N2CO[C@@H]3[C@H](C)O[C@@H](O[C@H]4C[C@](O)(C(=O)CO)Cc5c(O)c6c(c(O)c54)C(=O)c4c(OC)cccc4C6=O)C[C@@H]32)cc1,79.4 nM,63.1 nM,1260 nM,794 nM,–,–,–,–,–,–,–
200 nM,794 nM,398 nM,398 nM,–,CCCCOC(=O)N1CO[C@@H]2[C@H](C)O[C@@H](O[C@H]3C[C@](O)(C(=O)CO)Cc4c(O)c5c(c(O)c43)C(=O)c3c(OC)cccc3C5=O)C[C@@H]21,251 nM,1580 nM,631 nM,501 nM,–,–,–,–,–,–,–
> 1000 nM,< 1000 nM,–,> 1000 nM,–,CCOC(=O)N1CO[C@@H]2[C@H](C)O[C@@H](O[C@H]3C[C@](O)(C(=O)CO)Cc4c(O)c5c(c(O)c43)C(=O)c3c(OC)cccc3C5=O)C[C@@H]21,–,–,> 10000 nM,–,> 1000 nM,> 1000 nM,1580 nM,5010 nM,> 1000 nM,–,–
316 nM,794 nM,1000 nM,200 nM,Stable,CCCCCOC(=O)N1CO[C@@H]2[C@H](C)O[C@@H](O[C@H]3C[C@](O)(C(=O)CO)Cc4c(O)c5c(c(O)c43)C(=O)c3c(OC)cccc3C5=O)C[C@@H]21,501 nM,251 nM,1000 nM,5010 nM,> 1000 nM,> 1000 nM,–,–,> 1000 nM,3980 nM,25%
